# High-throughput results deposited in PubChem BioAssay by several laboratories.
# Hits are enriched below; roughly 1.8% of the tested compounds scored in any of these assays.
# CXCR6 block: blocks human CXCR6 beta-arrestin recruitment | CHO-K1 PathHunter CXCR6 beta-arrestin, luminescence | inhibition, % at 20 µM | 360,000 compounds, 0.36% hits | AID 602244; in the data active = inhibition above about 34%, passing the limit was not always enough;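 note: antagonist mode with CXCL16 agonist at 10 nM final; 0% = 10 nM CXCL16 with DMSO and 100% = unstimulated wells without agonist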
# B2AR ag: activates human beta-2 adrenergic receptor causing internalization; P07550; Am2.2-beta2AR cells, FAP receptor internalization, flow cytometry; response, % (test concentration not listed); 340,000 compounds, 0.43% hits; AID 504454;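 active = response above a set limit, near 3 SD of response in nonfluorescent compounds, cut at about 42% in these data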
# APJ ag: activates the human apelin receptor APJ. activation, % at 20 µM. CHO-K1 APJ PathHunter beta-arrestin, luminescence; 0% DMSO wells, 100% apelin. P35414. 330,000 compounds, 0.11% hits. AID 2520;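 active = activation more than six SD over the plate average, tested at 20 µM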;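 note: 0% = DMSO alone and 100% = apelin-13 at 10 nM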
# Target sequence (P35414 whole entry, looked up): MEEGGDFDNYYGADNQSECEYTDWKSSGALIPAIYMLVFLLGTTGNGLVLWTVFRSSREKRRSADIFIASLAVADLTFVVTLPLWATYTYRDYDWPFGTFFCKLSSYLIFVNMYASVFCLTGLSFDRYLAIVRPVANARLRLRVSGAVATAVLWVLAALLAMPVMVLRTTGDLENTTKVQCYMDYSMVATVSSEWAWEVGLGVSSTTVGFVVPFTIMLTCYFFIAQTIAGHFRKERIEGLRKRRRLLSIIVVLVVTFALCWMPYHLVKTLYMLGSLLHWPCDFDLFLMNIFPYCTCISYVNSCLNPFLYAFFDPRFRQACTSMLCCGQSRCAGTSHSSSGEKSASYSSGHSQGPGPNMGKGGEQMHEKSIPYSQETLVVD
#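 Assay system: CHO-K1 APJ beta-arrestin complementation cell line / Compound: single test compound dose, 20 µM final, 1% DMSO / Times: overnight seeding, 90 min compound at 25 °C, 1 h detection / Technique: beta-gal luminescence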
# EBI2 block: blocks human EBI2 receptor beta-arrestin signaling. P32249. EBI2 beta-arrestin recruitment, luminescence, 7a,25-OHC stimulated. inhibition, % at 5 µM. 360,000 compounds, 0.81% hits; in the data active = inhibition above about 38%;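 note: enzyme fragment complementation signal reports receptor beta-arrestin coupling in cells; 0% = agonist plus DMSO wells and 100% = wells without agonist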
# CCR6 antagonist: blocks CCL20-driven beta-arrestin recruitment at human CCR6. 340,000 compounds, 0.49% hits. CHO-K1 CCR6 PathHunter beta-arrestin, luminescence, CCL20-stimulated. AID 493098. inhibition, % at 20 µM;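 active = compounds whose inhibition of the agonist-driven luminescence signal at 20 µM reaches about 50%, limit read from the data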;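 note: cells stimulated with CCL20 at 14 nM final; plate controls were DMSO with CCL20 for no effect and DMSO without agonist for full effect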
# APJ antag: blocks the human apelin receptor APJ | P35414 | CHO-K1 APJ beta-arrestin complementation, luminescence | inhibition, % at 20 µM | 330,000 compounds, 0.32% hits;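 active = inhibition above about 40% at 20 µM, limit read from the data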;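 note: cells challenged with 10 nM apelin-13 agonist together with compound; plate controls were apelin-13 plus DMSO wells for no effect and DMSO wells lacking apelin-13 for full effect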
# EBI2 antag conf: EBI2 (human) antagonism, single concentration confirmation | inhibition, % at 5 µM | EBI2 beta-arrestin luminescence, 7a,25-OHC antagonism | 2,400 compounds, 29% hits | shares compounds with EBI2 block;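 active = inhibition of at least 50%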
# EBI2 agonist: activates EBI2, counter-screen for EBI2 antagonists; shares compounds with EBI2 block; EBI2-expressing cells, agonist mode, luminescence, 60 min; 0% vehicle, 100% 7α,25-dihydroxycholesterol control; activation, % at 5 µM; 2,400 tested, under 10 active; AID 652000;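 active = activation of at least 50%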
# bGal counter: beta-galactosidase inhibition counter-screen; inhibition, % at 5 µM; purified beta-galactosidase, luminescent Galacton Star, 15 min; 2,400 compounds, 1% hits; shares compounds with EBI2 block;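 active = replicate-average signal at least 3 plate SD below neutral wells, shown as high inhibition, flagging enzyme-inhibiting false positives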;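 note: 0% = DMSO wells with enzyme and 100% = wells lacking enzyme; higher means stronger loss of beta-gal luminescence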
# Numbers without * were called inactive; / = not tested or not shown.
SMILES,CXCR6 block,B2AR ag,APJ ag,EBI2 block,CCR6 antagonist,APJ antag,EBI2 antag conf,EBI2 agonist,bGal counter
CCCCC1CC2=C(C(=O)OC(C)(C)O2)C(c2ccc(F)cc2)O1 (configuration not stated),-1,/,/,-12,/,/,/,/,/
C[C@]1(CC/C(=C/CO)CO)[C@H](C=O)CC[C@@]23COC(=O)C2=CCC[C@@H]31,4,/,/,5,/,/,/,/,/
Cc1ccc(-c2nn(-c3ccccc3)cc2C=C2C(=O)CC(C)(C)CC2=O)cc1,-14,8,6,53*,-26,-15,52*,2,10
O=C(c1ccc(Br)cc1)N1CCN(Cc2ccccc2)CC1,-3,-2,-1,48*,4,12,36,0,5
CN(Cc1cccc(Cl)c1Cl)C(=O)c1cccc(S(=O)(=O)N2CCN(Cc3ccccc3)CC2)c1,-4,7,3,54*,8,-10,18,0,-14
CSc1ccc(/C=N/NC(=O)CN2CCN(Cc3ccc(Cl)cc3)CC2)cc1,-12,-9,-3,50*,-3,2,34,-1,-10
CCCC(=O)Nc1ccc(C(=O)/C=C/c2ccc(SC)cc2)cc1,-4,2,0,44*,4,3,38,0,6
CC1(C(=O)NS(C)(=O)=O)CCN1C(=O)C/C=C/c1ccccc1 (configuration not stated),-1,/,/,-10,/,/,/,/,/
CCN(CC)c1ncnc2c1ncn2[C@H]1CN(Cc2cc(OC)c(OC)c(OC)c2)C[C@@H](CO)O1,3,/,/,-4,/,/,/,/,/
Cc1ccccc1CSCCNC(=O)COc1ccc(Cl)cc1,6,-7,-1,55*,19,-12,45,1,-1
CCC(c1nnnn1-c1c(C)cccc1C)N1CCN(C/C=C/c2ccccc2)CC1 (configuration not stated),10,/,/,58*,/,/,28,0,1
COc1ccc(N2CCN(C(=O)c3ccc(C)cc3)CC2)c([N+](=O)[O-])c1,5,3,0,19,6,14,/,/,/
O=C(NCCc1ccccc1)c1oc2ccccc2c1COc1ccccc1,12,0,/,45*,23,/,33,2,-4
O=C(CN1CCN(S(=O)(=O)c2ccccc2)CC1)NCCc1ccccc1,3,-2,-2,14,2,1,/,/,/
Clc1ccc(-c2nc3c4ccccc4ccn3c2Cc2ccsc2)cc1,12,/,/,20,/,/,/,/,/
Cc1ncc(CO)c2c1Oc1nc(-c3ccccc3F)nc(SCC(=O)N(C)c3ccccc3)c1C2,-3,15,11,-21,-16,-40,/,/,/
COC1=CC(=O)c2ccccc2C1=O,-24,-3,-1,-4,-3,1,/,/,/
COc1ccc(C2CCc3cc(OC)c(OC)cc3C2NC=O)cc1OC (configuration not stated),-6,/,/,-1,/,/,/,/,/
O=C(c1cc2c(s1)-c1ccccc1OC2)N1CCN(c2ccccc2)CC1,0,-6,-1,60*,3,18,55*,-1,-14
O=C(Cn1cnc2ccccc21)Nc1ccc2c(c1)OCCCO2,-5,2,-3,-7,4,12,/,/,/
Cc1cccc(C(=O)N2CCN(c3ccc([N+](=O)[O-])c(N4CCOCC4)c3)CC2)c1,-3,8,0,13,-5,11,/,/,/
